Reference: paper PMC3960997 (Biochimica et biophysica acta, 2013)

Experiments:
[1] = target: T1, full length TDP-43 (Homo sapiens, UniProt Q13148); assay: Inhibition of bt-TG12 binding to full length TDP-43
Outline: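 In the same Tris pH 7.0 buffer, GST-tagged full-length TDP-43 (1.6 nM) was preincubated 15-30 min at RT with test-compound dilutions. 1.0 nM biotinylated TG12 was then added for 2 hr at RT. Streptavidin Tb donor and anti-GST d2 acceptor (2.6 μg/mL) were added for 1 hr, then time-resolved fluorescence 665/620 ratio. IC50 from three-parameter dose-response fit; geometric means of four determinations.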

[2] = target: T1, full length TDP-43; assay: Inhibition of UBQLN2 binding to full length TDP-43
Outline: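 Test-compound dilutions were preincubated 15-30 min at room temperature with GST-tagged full-length TDP-43 (100 ng/mL, 1.6 nM) in 20 mM Tris pH 7.0, 2 mM MgCl₂, 0.05% CHAPS, 1% glycerol. HIS-UBQLN2 (100 ng/mL, 1.4 nM) was added for 2 hr at RT. Anti-GST Tb donor plus anti-HIS d2 acceptor were added for 1 hr. Read-out was TR-FRET 665/620 nm ratio (ex 330 nm). IC50 from three-parameter fit; geometric mean of four determinations.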

[3] = target: T2, C-terminal TDP-43 (261-414 aa) (Homo sapiens, UniProt Q13148); assay: UBQLN2 saturation binding to C-terminal TDP-43; conditions: read-out: KD for UBQLN2 binding to C-terminal TDP-43, C-terminal TDP-43 (261-414 aa) 4.6 nM, n=4
[4] = target: T3, N-terminal TDP-43 (1-260 aa) (Homo sapiens, UniProt Q13148); assay: UBQLN2 saturation binding to N-terminal TDP-43; conditions: N-terminal TDP-43 (1-260 aa) 2.2 nM, data not shown
[5] = target: T3, N-terminal TDP-43 (1-260 aa); assay: Inhibition of bt-TG12 binding to N-terminal TDP-43; conditions: 1.0 nM bt-TG12, N-terminal TDP-43 2.2 nM, n=3
Outline: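 GST-tagged N-terminal TDP-43 (1-260 aa; 100 ng/mL, 2.2 nM) was incubated 2 hr at RT with 1.0 nM biotinylated TG12 and either unlabeled oligonucleotide (1 pM–1 μM) or HIS-UBQLN2 (0.3 pM–0.3 μM). Streptavidin Tb donor plus anti-GST d2 acceptor (2.6 μg/mL) were added for 1 hr. Normalized to % bound (0% = 1.0 μM unlabeled TG12); IC50 from three-parameter fit. Duplicates, experiment repeated three times.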

[6] = target: T1, full length TDP-43; assay: Mode of inhibition of bt-TG12 binding to full length TDP-43; conditions: F-test comparison of global fits with the mixed inhibition model
Outline: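 Biotinylated TG12 (3–1300 pM) was incubated 2 hr at RT with GST-tagged full-length TDP-43 (1.6 nM), without or with HIS-UBQLN2 (1.0, 3.2, 10, 32 nM). Streptavidin Tb donor and anti-GST d2 acceptor (2.6 μg/mL) were added for 1 hr; nonspecific binding measured without TDP-43. Global nonlinear fits to mixed versus noncompetitive inhibition models compared by F-test. Duplicates, repeated at least three times.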

[7] = target: T1, full length TDP-43; assay: Mode of inhibition of UBQLN2 binding to full length TDP-43
Outline: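 Saturation series: GST-tagged full-length TDP-43 (100 ng/mL, 1.6 nM) with HIS-UBQLN2 (1.0–60 nM), plus oligonucleotide (0–1 μM) or test compound (0–32 μM), 2 hr at RT. Anti-GST/anti-HIS HTRF antibodies were added for 1 hr; nonspecific binding taken without TDP-43. Global nonlinear fits to mixed versus noncompetitive inhibition models compared by F-test; Ki from global model. Duplicates, repeated at least three times.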

[8] = target: T2, C-terminal TDP-43 (261-414 aa); assay: Mode of inhibition of UBQLN2 binding to C-terminal TDP-43
Outline: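 GST-tagged C-terminal TDP-43 (261-414 aa, 4.6 nM) was incubated 2 hr at RT with a HIS-UBQLN2 concentration series, with no test compound or 1, 3.2, 10 or 32 μM. Anti-GST/anti-HIS HTRF antibodies were added for 1 hr, then TR-FRET ratio; nonspecific binding measured without TDP-43. Saturation isotherms globally fitted to a competitive inhibition model. Duplicates, repeated at least three times.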

[9] = target: N-terminal 6XHIS tagged full length UBQLN2 (human, UniProt Q9UHD9 1-624); assay: AlphaScreen or HTRF
Sequence of N-terminal 6XHIS tagged full length UBQLN2 (Q9UHD9 whole entry): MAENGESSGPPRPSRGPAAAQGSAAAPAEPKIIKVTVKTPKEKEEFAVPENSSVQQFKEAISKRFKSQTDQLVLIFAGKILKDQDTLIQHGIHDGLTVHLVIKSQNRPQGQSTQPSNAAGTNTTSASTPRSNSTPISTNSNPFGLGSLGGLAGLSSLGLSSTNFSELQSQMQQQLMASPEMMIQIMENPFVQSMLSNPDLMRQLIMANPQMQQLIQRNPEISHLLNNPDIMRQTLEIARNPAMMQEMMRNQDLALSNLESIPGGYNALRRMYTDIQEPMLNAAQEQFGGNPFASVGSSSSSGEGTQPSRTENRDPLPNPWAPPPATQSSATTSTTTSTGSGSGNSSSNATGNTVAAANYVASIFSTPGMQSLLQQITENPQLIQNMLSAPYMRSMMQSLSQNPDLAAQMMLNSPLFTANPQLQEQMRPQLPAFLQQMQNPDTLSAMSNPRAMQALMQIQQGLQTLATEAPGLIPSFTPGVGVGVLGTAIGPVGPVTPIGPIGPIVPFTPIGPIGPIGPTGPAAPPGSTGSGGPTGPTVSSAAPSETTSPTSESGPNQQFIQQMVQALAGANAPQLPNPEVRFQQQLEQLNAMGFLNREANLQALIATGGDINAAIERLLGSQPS

T1 sequence (Q13148 whole entry): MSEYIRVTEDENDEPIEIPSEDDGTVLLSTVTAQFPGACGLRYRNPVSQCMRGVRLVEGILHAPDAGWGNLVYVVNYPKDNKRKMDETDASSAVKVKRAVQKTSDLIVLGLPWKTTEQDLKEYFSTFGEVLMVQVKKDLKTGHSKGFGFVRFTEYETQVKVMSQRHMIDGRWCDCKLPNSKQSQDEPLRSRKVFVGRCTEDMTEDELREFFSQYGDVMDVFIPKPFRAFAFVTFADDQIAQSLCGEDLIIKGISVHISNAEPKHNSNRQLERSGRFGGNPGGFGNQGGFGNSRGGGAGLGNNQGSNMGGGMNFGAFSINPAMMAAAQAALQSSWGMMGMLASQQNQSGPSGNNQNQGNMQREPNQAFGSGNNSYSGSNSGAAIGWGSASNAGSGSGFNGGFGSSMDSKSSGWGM
T3 sequence (Q13148 1-260): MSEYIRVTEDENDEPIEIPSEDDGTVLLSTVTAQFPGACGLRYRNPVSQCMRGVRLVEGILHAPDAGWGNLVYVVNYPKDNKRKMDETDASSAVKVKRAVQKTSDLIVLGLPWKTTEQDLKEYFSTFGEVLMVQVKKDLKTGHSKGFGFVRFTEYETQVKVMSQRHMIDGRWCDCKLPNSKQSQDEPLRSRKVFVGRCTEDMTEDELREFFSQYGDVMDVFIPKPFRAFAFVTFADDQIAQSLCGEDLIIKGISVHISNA

Molecule: CN(C)CCN(C)c1cc(-c2ccccc2)nc2ccccc12 [AAQ2, N-[2-(dimethylamino)ethyl]-N-methyl-2-phenylquinolin-4-amine]
- IC50 [1]: > 100 nM
- IC50 inhibition of bt-TG12 binding to TDP-43 ([1]; 1.0 nM bt-TG12, TDP-43 1.6 nM): no activity
- IC50 [2]: > 100 nM
- IC50 inhibition of UBQLN2 binding to TDP-43 ([2]; 1.4 nM UBQLN2, TDP-43 1.6 nM): no activity

Molecule: UBQLN2: N-terminal 6XHIS tagged full length UBQLN2 protein, custom made by ProteinTech Group
- Kd [3]: 8.7 nM
- UBQLN2 binding to N-terminal TDP-43 [4]: unable to detect appreciable UBQLN2 binding
- IC50 for inhibition of bt-TG12 binding to N-terminal TDP-43 [5]: unable to inhibit
- Mode of inhibition of bt-TG12 binding to full length TDP-43 [6]: noncompetitive

Molecule: COc1ccc(-c2cc(NCCCN(C)C)c3ccccc3n2)cc1 [AAQ1, (3-{[2-(4-methoxyphenyl)quinolin-4-yl]amino}propyl)dimethylamine]
- IC50 [1]: 1000 nM
- IC50 [2]: 5500 nM
- Fold less potent for inhibition of UBQLN2 binding compared to inhibition of nucleic acid binding to TDP-43 ([2]; full length TDP-43): 5 fold
- Ki [7]: 3400 nM
- Mode of inhibition of UBQLN2 binding to full length TDP-43 ([7]; F-test comparison of global fits with the mixed inhibition model): competitive
- Ki [8]: 4200 nM
- Mode of inhibition of UBQLN2 binding to C-terminal TDP-43 ([8]; C-terminal TDP-43 (261-414 aa)): competitive

Molecule: 5′-CTGCTTTTTGCCTGTACTGGGTCTCTGTGGTT-3′ (DNA CTGCTTTTTGCCTGTACTGGGTCTCTGTGGTT; chemistry not given here) [TAR32, reference compound]
- Fold IC50 relative to TG12 for inhibition of nucleic acid binding ([1]; bt-TG12 binding to full length TDP-43): ~ 10 fold
- IC50 ([1]; read-out: IC50 (95% CI) inhibition of bt-TG12 binding to full length TDP-43, 1.0 nM bt-TG12, TDP-43 1.6 nM, geometric mean of four determinations (Section 2.4)): 16 nM

B1: Human N-terminal GST tagged C-terminal TDP-43 (261-414 aa) (domain or fragment, UniProt Q13148 261-414, looked up)
chain: EPKHNSNRQLERSGRFGGNPGGFGNQGGFGNSRGGGAGLGNNQGSNMGGGMNFGAFSINPAMMAAAQAALQSSWGMMGMLASQQNQSGPSGNNQNQGNMQREPNQAFGSGNNSYSGSNSGAAIGWGSASNAGSGSGFNGGFGSSMDSKSSGWGM
- Kd [9]: 8.7 nM
